Usually ED50 stands for the dose that gives a 50% effect, or the effect in half of the subjects.

Test [1] concerns Mus musculus. Briefly: Analgesic activity in mouse at 32 mg/kg, ip after 2 hrs by hot plate assay. Type of test: functional. The settings on record: route intraperitoneal. The gist of the method:
(§1)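 Mice dropped into a glass cylinder on an aluminum plate held at 57 °C. Timed from foot contact to first hind-foot flick, with a 10-s limit. Observed 0.5 and 2 h after treatment. Value is % of mice failing to react within the limit. At least ten mice per dose.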
A general note: In hot-plate and tail-flick tests a longer latency is read as antinociception.

Test [2] concerns Mus musculus. Nature of the test: Analgesic activity in mouse assessed as tail-flick latency period at 32 mg/kg, ip after 2 hrs by tail flick test. It is filed as functional. As to conditions: route intraperitoneal.
Test [3] relates to Rattus norvegicus. Briefly: Analgesic activity in rat assessed as median foot shock required to elicit flinch-jump at 32 mg/kg, ip after 2 hrs. As to conditions: route intraperitoneal. It is filed as functional. The gist of the method: (§2)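 Series given just before and 0.5 and 2 h after ip dosing. Flinch, squeak and jump were scored. Value is the median shock (mA) that elicits a jump. At least five rats per dose.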

Test [4] deals with Canis familiaris. Briefly: Analgesic activity in dog assessed as rippling of skin at 5 mg/kg, ip after 2 hrs by radiant heat assay. Type of test: functional, Canis lupus familiaris. As to conditions: route intraperitoneal. The gist of the method:
(§3)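 Dogs held in a harness with a shaved mid-back patch placed under a concealed radiant heat source. Endpoint is the latency from heat onset to skin "rippling". Baseline latency measured in each dog, then retested at 0.5 and 2 h after dosing. Result expressed as % of control.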

For test [5], the system named is Mus musculus. Briefly: Analgesic activity in mouse at 100 mg/kg, ip after 2 hrs by hot plate assay. It is filed as functional. As to conditions: route intraperitoneal. The gist of the method:
as §1

Test [6] has as its system Rattus norvegicus. Briefly: Neuroleptic activity in ip dosed rat assessed as drug required for blocking discriminated jump-out avoidance behavior in after 1 hr. Type of test: functional. In outline: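 Rats trained in discriminated jump-out avoidance and tested 1 h after dosing. Value is an estimated ED50 for blocking avoidance.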
In test [7] the test system is Mus musculus. Briefly: Analgesic activity in mouse assessed as tail-flick latency period at 100 mg/kg, ip after 2 hrs by tail flick test. As to conditions: route intraperitoneal. Type of test: functional.
Test [8] relates to Canis familiaris. Briefly: Analgesic activity in dog assessed as rippling of skin at 5 mg/kg, po after 2 hrs by radiant heat assay. Type of test: functional, Canis lupus familiaris. The gist of the method:
as §3

Test [9] concerns Rattus norvegicus. Nature of the test: Analgesic activity in rat assessed as median foot shock required to elicit flinch-jump at 17.8 mg/kg, po after 2 hrs. It is filed as functional.
Test [10] deals with Rattus norvegicus. Briefly: Analgesic activity in rat assessed as median foot shock required to elicit flinch-jump at 10 mg/kg, ip after 2 hrs. Type of test: functional. As to conditions: route intraperitoneal. The gist of the method: as §2
In test [11] the test system is Canis familiaris. Briefly: Analgesic activity in dog assessed as rippling of skin at 10 mg/kg, po after 2 hrs by radiant heat assay. Type of test: functional, Canis lupus familiaris. The gist of the method:
as §3

Test [12] relates to Mus musculus. Nature of the test: Neuroleptic activity in ip dosed mouse assessed as inhibition of amphetamine-induced mortality. Type of test: functional. In outline: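 Aggregated mice in groups of ten given amphetamine. Value is an ED50 estimate for blocking lethality, bracketed between a dose where <5/10 died and a dose where >5/10 died.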
The test system of test [13] is Rattus norvegicus. Nature of the test: Analgesic activity in ip dosed rat assessed as median foot shock required to elicit flinch-jump in presence of naloxone. It is filed as functional, organism-based.
Test [14] is filed under the species Rattus norvegicus. Nature of the test: Induction of cross-tolerance development in rat assessed as median foot shock required to elicit flinch-jump in presence of morphine. It is filed as functional, organism-based.
For test [15], the species on record is Rattus norvegicus. Nature of the test: Induction of tolerance development in rat assessed as median foot shock required to elicit flinch-jump. Type of test: functional, organism-based.
The test system of test [16] is Mus musculus. Nature of the test: Analgesic activity in mouse assessed as tail-flick latency period at 10 mg/kg, ip after 2 hrs by tail flick test. Type of test: functional. The settings on record: route intraperitoneal.
The subject of test [17] is Canis familiaris. Nature of the test: Analgesic activity in dog assessed as rippling of skin at 1.62 mg/kg, sc after 2 hrs by radiant heat assay. It is filed as functional, Canis lupus familiaris. The settings on record: route subcutaneous. In outline: as §3
Test [18] relates to Mus musculus. Nature of the test: Analgesic activity in mouse at 10 mg/kg, ip after 2 hrs by hot plate assay. As to conditions: route intraperitoneal. It is filed as functional. In outline: as §1

Structures are written as SMILES. The source made the active and inactive calls. The calls are words filed in the database; no cut-off is given here.

Turning to `COc1ccc(F)c2c1CCC(CN1CCCCC1)C2=O.Cl` (centres undefined), the values for the Activity in test [1], in test [2] and in [3] were 60%, 10% and 1.6 mA, respectively.

For `CCOC(=O)C1(c2ccccc2)CCN(C)CC1` [MEPERIDINE], the Activity is listed as 150% in test [4], 50% in test [5], 1.2 mA in test [3] and 70% in test [7]. In addition, the ED50 in [6] was found to be 10 mg/kg.

On to `CCC(=O)O[C@](Cc1ccccc1)(c1ccccc1)[C@H](C)CN(C)C` [PROPOXYPHENE], for which the Activity in test [8] is reported as 100%; in [5], 30%; in test [7], 70%; in [9], 1.2%.

On to `CCNCC1CCc2c(OC)ccc(Cl)c2C1=O.Cl` (centres undefined), for which the Activity in [1] is listed as 40%; in test [10], 2.2 mA; in test [2] it was 0%; in test [3], greater than 2.2 mA.

For the molecule `C=CCNCC1CCc2c(OC)ccc(Cl)c2C1=O.Cl` (centres undefined), the Activity in test [1] is 0%; in test [10], 2.2 mA; in [2], 0%; in test [3], greater than 2.2 mA.

Consider `COc1ccc(C)c2c1CCC(CN1CCCCC1)C2=O.Cl` (centres undefined), for which the Activity in [1] is recorded as 40%; in test [10] it was 2.2 mA; in [2] it was 30%; in test [3], greater than 2.2 mA.

In the case of `COc1ccc(Cl)c2c1CCC(CN1CCCC1)C2=O.Cl` (centres undefined), the Activity in [11] is on record as 160%; in test [10] it was 1.2 mA; in test [5], 30%; in test [3], greater than 2.2 mA; in [7], 0%. Moreover, the ED50 was 10 mg/kg in test [12] and greater than 178 mg/kg in test [6]. For the same molecule, the outcome in test [13] was Active. The outcome in test [14] and in test [15] was inactive.

Consider `CN1CC[C@]23c4c5ccc(O)c4O[C@H]2[C@@H](O)C=C[C@H]3[C@H]1C5` [MORPHINE], for which the Activity in test [16] is 80%; in test [17], 155%; in test [18], 70%; in test [9], 1.2%. Moreover, the outcome in [15] was Active.

Source of the values: ChEMBL document CHEMBL3244156, “Analgesic and tranquilizing activity of 5,8-disubstituted 1-tetralone Mannich bases” (1977).
